Experiments:
Format in all cases: functional, organism-based
Haemonchus contortus [1] = experiment: In vitro anthelmintic activity against Haemonchus contortus after 24 hr of incubation using larval mobility assay
Procedure, shortened: (§1)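 L3 larvae (30–40/well) incubated with compound at 27 °C for 2 or 24 h, then moved to an insert whose wells have a nylon mesh (40 µm pores) under 2% low-melt agar. After 4 h more, larvae that migrated through the barrier were counted. Primary screen at 100 ppm, with >50% motility inhibition counted as active. EC50 from 2-fold serial dilutions, 200 to 0.2 µM.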

Haemonchus contortus [2] = experiment: In vitro anthelmintic activity against Haemonchus contortus after 2 hr of incubation using larval mobility assay; procedure, shortened: as §1
Haemonchus contortus [3] = experiment: In vitro anthelmintic activity against Haemonchus contortus after 24 hr of incubation using larval mobility assay; NA denotes <50% inhibition of […] at 100 ppm
Procedure, shortened: (§2)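 H. contortus L3 larvae (30–40/well) exposed to compound at 27 °C for 2 or 24 h, then moved to an insert with a 40 µm nylon mesh under 2% low melt agar. After a further 4 h, larvae that migrated through the barrier were counted. EC50 from 2-fold serial dilutions, 200 to 0.2 µM. Primary screen at 100 ppm, 24 h; >50% motility inhibition counted as active.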

Haemonchus contortus [4] = experiment: In vitro anthelmintic activity against Haemonchus contortus after 2 hr of incubation using larval mobility assay; NA denotes <50% inhibition of […] at 100 ppm; procedure, shortened: as §2

Row | SMILES | EC50 (Haemonchus contortus [1]) | EC50 (Haemonchus contortus [2]) | EC50 (Haemonchus contortus [3]) | EC50 (Haemonchus contortus [4])
1 | CNc1nc(-c2ccccc2)cs1 | 65 µM | 46 µM | – | –
2 | CCSc1cc(-c2ccc([N+](=O)[O-])cc2)cs1 | 15 µM | 193 µM | – | –
3 | CCSc1cc(-c2cccnc2)cs1 | 33 µM | 46 µM | – | –
4 | CCSc1cc(-c2ccccc2)cs1 | – | – | Not Active | –
5 | CSc1nc(-c2ccc(F)cc2)cn1C | – | – | Not Active | –
6 | CSc1scc(-c2ccc(F)cc2)c1Br | 17 µM | > 200 µM | – | –
7 | CNc1nc(-c2ccc(F)cc2)cs1 | 64 µM | 98 µM | – | –
8 | CSc1cc(-c2ccc(F)cc2)cs1 | 68 µM | > 200 µM | – | –
9 | CSc1scc(-c2ccc(F)cc2)c1C#N | 28 µM | > 200 µM | – | –
10 | CSc1ccc(-c2ccc(F)cc2)cc1C#N | – | – | Not Active | –
11 | CSc1ccc(-c2ccc(F)cc2)cc1 | – | – | Not Active | –
12 | CCSc1cc(-c2cccc(C#N)c2)cs1 | 189 µM | > 200 µM | – | –
13 | CCOc1scc(-c2ccc(F)cc2)c1C#N | – | – | Not Active | –
14 | CSc1nc(-c2ccc(F)cc2)c[nH]1 | – | – | Not Active | –
15 | CS(=O)(=O)c1scc(-c2ccc(F)cc2)c1C#N | – | – | Not Active | –
16 | CCSc1cc(-c2cccs2)cs1 | 161 µM | > 200 µM | – | –
17 | N#Cc1cscc1-c1ccc(F)cc1 | – | – | Not Active | –

Row | SMILES | EC50 (Haemonchus contortus [1]) | EC50 (Haemonchus contortus [2]) | EC50 (Haemonchus contortus [3]) | EC50 (Haemonchus contortus [4])
18 | CSc1cccc(-c2ccc(F)cc2)c1 | – | – | Not Active | –
19 | CSc1cc(-c2ccc(F)cc2)co1 | – | – | Not Active | –
20 | CC(=O)c1cc(-c2ccc(F)cc2)cs1 | – | – | Not Active | –
21 | CCSc1c(C#N)c(-c2ccc(F)cc2)cn1C | – | – | Not Active | Not Active
22 | CCc1cc(-c2ccc(F)cc2)cs1 | – | – | Not Active | –
23 | CNc1scc(-c2ccc(F)cc2)c1C#N | – | – | Not Active | –
24 | CCSc1nc(-c2ccccc2)cs1 | 32 µM | > 200 µM | – | –
25 | CSc1nc(-c2ccccc2)cs1 | 190 µM | 82 µM | – | –
26 | CCSc1scc(-c2ccc(F)cc2)c1C#N | 6 µM | > 200 µM | – | –
27 | CSc1c(C#N)c(-c2ccc(F)cc2)cn1C | 175 µM | > 200 µM | – | –
28 | CCSc1cc(-c2ccc(F)cc2)cs1 | 12 µM | > 200 µM | – | –
29 | CCNc1nc(-c2ccccc2)cs1 | 102 µM | 162 µM | – | –
30 | N#Cc1c(-c2ccc(F)cc2)csc1N | – | – | Not Active | –
31 | CSc1scc(-c2ccc(F)cc2)c1[N+](=O)[O-] | – | – | Not Active | –
32 | CCSc1cc(-c2ccc(F)c(F)c2)cs1 | 80 µM | > 200 µM | – | –
33 | c1ccc([C@H]2CN3CCSC3=N2)cc1 [LEVAMISOLE] | 15 µM | 18 µM | – | –

From ChEMBL document CHEMBL1137134, “Novel thiophenes and analogues with anthelmintic activity against Haemonchus contortus” (Bioorg Med Chem Lett, 2004)
